≈ marks a conversion by molar mass, not a printed value. Calls of active or inactive are those of the source. The calls are words filed in the database; no cut-off is given here.
Legend:
Aspergillus niger = experiment: Antifungal activity against Aspergillus niger after 7 days by broth microdilution method; format: functional; settings: 168 h
Summary of the method: (§1)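 MIC by broth method: cultures diluted 10- to 100,000-fold in growth medium, with both undiluted cultures and the dilutions used as inocula; each measurement run in duplicate.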

Cryptococcus neoformans = experiment: Antifungal activity against Cryptococcus neoformans after 7 days by broth microdilution method; format: functional; settings: 168 h; summary of the method: as §1
Candida albicans = experiment: Antifungal activity against Candida albicans after 7 days by broth microdilution method; format: functional; settings: 168 h; summary of the method: as §1
Staphylococcus aureus [1] = experiment: Antimicrobial activity against methicillin-resistant Staphylococcus aureus GU 52300 after 7 days by broth microdilution method; format: functional; settings: GU 52300, 168 h
Summary of the method: (§2)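 MIC read-out; inocula were undiluted cultures plus cultures diluted 10- to 100,000-fold in growth medium. All measurements were run in duplicate.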

Staphylococcus aureus [2] = experiment: Antimicrobial activity against methicillin-resistant Staphylococcus aureus GU 53016 after 7 days by broth microdilution method; format: functional; settings: GU 53016, 168 h; summary of the method: as §2
Staphylococcus aureus [3] = experiment: Antimicrobial activity against methicillin-resistant Staphylococcus aureus GU 36361 after 7 days by broth microdilution method; format: functional; settings: GU 36361, 168 h; summary of the method: as §2
Staphylococcus aureus [4] = experiment: Antimicrobial activity against methicillin-resistant Staphylococcus aureus GU 34380 after 7 days by broth microdilution method; format: functional; settings: GU 34380, 168 h; summary of the method: as §2
Staphylococcus aureus [5] = experiment: Antimicrobial activity against methicillin-resistant Staphylococcus aureus GU 34864 after 7 days by broth microdilution method; format: functional; settings: GU 34864, 168 h; summary of the method: as §2
Staphylococcus aureus [6] = experiment: Antimicrobial activity against methicillin-resistant Staphylococcus aureus ATCC 43300 after 7 days by broth microdilution method; format: functional; settings: ATCC 43300, 168 h; summary of the method: as §2
Staphylococcus aureus [7] = experiment: Antimicrobial activity against methicillin-resistant Staphylococcus aureus DA 1 after 7 days by broth microdilution method; format: functional; settings: DA 1, 168 h; summary of the method: as §2
Staphylococcus aureus [8] = experiment: Antimicrobial activity against Staphylococcus aureus ATCC 6538 after 7 days by broth microdilution method; format: functional; settings: ATCC 6538, 168 h; summary of the method: as §2
SF-268 = experiment: Cytotoxicity against human SF268 cells after 72 hrs by MTS assay; format: functional, cell-based
Summary of the method: (§3)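 Cell lines were MCF-7 human breast carcinoma (Karmanos Cancer Center), NCI-H460 human large cell lung carcinoma (ATCC HTB-177) and SF-268 human astrocytoma (NCI Developmental Therapeutics Program). The cytotoxicity protocol followed an earlier report.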

MCF7 = experiment: Cytotoxicity against human MCF7 cells after 72 hrs by MTS assay; format: functional, cell-based; summary of the method: as §3
NCI-H460 = experiment: Cytotoxicity against human NCI-H460 cells after 72 hrs by MTS assay; format: functional, cell-based; summary of the method: as §3

Row | Compound | MIC (Aspergillus niger) [µg/mL] | MIC (Cryptococcus neoformans) [µg/mL] | MIC (Candida albicans) [µg/mL] | MIC (Staphylococcus aureus [1]) [µg/mL] | MIC (Staphylococcus aureus [2]) [µg/mL] | MIC (Staphylococcus aureus [3]) [µg/mL] | MIC (Staphylococcus aureus [4]) [µg/mL] | MIC (Staphylococcus aureus [5]) [µg/mL] | MIC (Staphylococcus aureus [6]) [µg/mL] | MIC (Staphylococcus aureus [7]) [µg/mL] | MIC (Staphylococcus aureus [8]) [µg/mL] | Activity (SF-268) | Activity (MCF7) | Activity (NCI-H460) | IC50 (SF-268; SF-268, 72 h) [µM] | IC50 (MCF7; MCF7, 72 h) [µM] | IC50 (NCI-H460; NCI-H460, 72 h) [µM]
1 | CC1=CC[C@H]([C@](C)(O)CCC(O)C(C)(C)O)CC1 (some centres not stated) | > 118 | > 118 | > 118 | > 118 | > 118 | > 118 | > 118 | > 118 | > 118 | > 118 | > 118 |  |  |  |  |  | 
2 | CC(CCCCCCCCC(=O)CCCCCCCCC[C@@H](O)CO[C@@H]1O[C@H](CO)[C@@H](O)[C@H](O)[C@H]1O)C(=O)C1=C(O)C(Cc2ccc(O)cc2)=NC1=O (some centres not stated) | > 55 | > 55 | > 55 | 28 (≈ 37.4 µM) | 28 (≈ 37.4 µM) | 28 (≈ 37.4 µM) | 14 (≈ 18.7 µM) | 14 (≈ 18.7 µM) | 14 (≈ 18.7 µM) | 14 (≈ 18.7 µM) | 14 (≈ 18.7 µM) | inactive | inactive | inactive |  |  | 
3 | CC[C@H](C)[C@@H](NC(=O)[C@@](C)(CC)NC(=O)[C@@H]1C[C@@H](O)CN1C(=O)[C@@](C)(CC)NC(=O)[C@@](C)(CC)NC(=O)C(C)(C)NC(=O)[C@@H]1C[C@@H](O)CN1C(=O)[C@@](C)(CC)NC(=O)[C@H](CC(C)C)NC(=O)[C@@H]1C[C@@H](O)CN1C(=O)[C@](C)(CC)NC(=O)[C@H](CC(C)C)NC(=O)[C@@H]1C[C@@H](O)CN1C(=O)C(C)(C)NC(C)=O)C(=O)O[C@@H]([C@H](O)[C@H](O)CO)[C@H](O)CO | > 118 | > 118 | > 118 | > 118 | > 118 | > 118 | > 118 | > 118 | > 118 | > 118 | > 118 |  |  |  |  |  | 
4 | CC(=O)c1coc(=O)c2c(O)cc(O)c(C)c12 |  |  |  |  |  |  |  |  |  |  |  |  |  |  | > 10 | > 10 | > 10
5 | C[C@@H]1[C@H](O)[C@@H](C)/C=C/C=C/C=C/C=C/C=C/C=C/C=C/[C@H](O[C@@H]2O[C@H](C)[C@@H](O)[C@H](N)[C@@H]2O)C[C@@H]2O[C@](O)(C[C@@H](O)C[C@@H](O)[C@H](O)CC[C@@H](O)C[C@@H](O)CC(=O)O[C@H]1C)C[C@H](O)[C@H]2C(=O)O [AMPHOTERICIN B] | 100 (≈ 108 µM) | 25 (≈ 27.1 µM) | 25 (≈ 27.1 µM) |  |  |  |  |  |  |  |  |  |  |  |  |  | 
6 | CC[C@H](C)[C@@H](NC(=O)[C@@](C)(CC)NC(=O)[C@@H]1C[C@@H](O)CN1C(=O)C(C)(C)NC(=O)[C@@](C)(CC)NC(=O)C(C)(C)NC(=O)[C@@H]1C[C@@H](O)CN1C(=O)[C@@](C)(CC)NC(=O)[C@H](CC(C)C)NC(=O)[C@@H]1C[C@@H](O)CN1C(=O)[C@](C)(CC)NC(=O)[C@H](CC(C)C)NC(=O)[C@@H]1C[C@@H](O)CN1C(=O)C(C)(C)NC(C)=O)C(=O)O[C@@H]([C@H](O)[C@H](O)CO)[C@H](O)CO [CLONOSTACHIN] | > 118 | > 118 | > 118 | > 118 | > 118 | > 118 | > 118 | > 118 | > 118 | > 118 | > 118 |  |  |  |  |  | 
7 | CN[C@H](CC(C)C)C(=O)N[C@H]1C(=O)N[C@@H](CC(N)=O)C(=O)N[C@H]2C(=O)N[C@H]3C(=O)N[C@H](C(=O)N[C@H](C(=O)O)c4cc(O)cc(O)c4-c4cc3ccc4O)[C@H](O)c3ccc(c(Cl)c3)Oc3cc2cc(c3O[C@@H]2O[C@H](CO)[C@@H](O)[C@H](O)[C@H]2O[C@H]2C[C@](C)(N)[C@H](O)[C@H](C)O2)Oc2ccc(cc2Cl)[C@H]1O [VANCOMYCIN] |  |  |  |  | 0.38 (≈ 0.262 µM) | 0.75 (≈ 0.518 µM) |  | 0.38 (≈ 0.262 µM) | 0.25 (≈ 0.173 µM) | 0.25 (≈ 0.173 µM) | 0.25 (≈ 0.173 µM) |  |  |  |  |  | 
8 | CC(CCCCCCCCC(=O)CCCCCCCCC[C@@H](O)CO)C(=O)C1=C(O)[C@H](Cc2ccc(O)cc2)NC1=O (some centres not stated) [VIRGINEONE AGLYCONE] | > 88 | > 88 | > 88 | 5.5 (≈ 9.36 µM) | 2.8 (≈ 4.76 µM) | 5.5 (≈ 9.36 µM) | 2.8 (≈ 4.76 µM) | 2.8 (≈ 4.76 µM) | 2.8 (≈ 4.76 µM) | 2.8 (≈ 4.76 µM) | 2.8 (≈ 4.76 µM) | inactive | inactive | inactive |  |  | 
9 | CC(CCCCCCCCC(=O)CCCCCCCCCC(O)CO[C@@H]1O[C@H](CO)[C@@H](O)[C@H](O)[C@@H]1O)C(=O)C1=C(O)C(Cc2ccc(O)cc2)NC1=O (some centres not stated) [VIRGINEONE] | 14.4 (≈ 19.2 µM) | 14.4 (≈ 19.2 µM) | 14.4 (≈ 19.2 µM) | 7.2 (≈ 9.6 µM) | 7.2 (≈ 9.6 µM) | 7.2 (≈ 9.6 µM) | 7.2 (≈ 9.6 µM) | 7.2 (≈ 9.6 µM) | 7.2 (≈ 9.6 µM) | 7.2 (≈ 9.6 µM) | 7.2 (≈ 9.6 µM) | inactive | inactive | inactive |  |  | 
